Experimental findings from ChEMBL document CHEMBL1144212, “Design and synthesis of 3-pyrazolyl-thiophene, thieno[2,3-d]pyrimidines as new bioactive and pharmacological activities” (Bioorg Med Chem Lett, 2008) are described below.

The test system of data set [1] is Rattus norvegicus. The data set can be described thus: Antiinflammatory activity against carrageenan-induced albino rat hind paw edema model at 15 mg/kg, po administered 1 hr before carrageenan challenge measured after 3 hrs relative to indomethacin. It is filed as functional. For orientation: Carrageenan injected into the paw causes an acute inflammation.
Data set [2] relates to Bacillus cereus. The data set is described as follows: Antibacterial activity against Bacillus cereus BTCC19 after 48 hrs by disc diffusion method. Format: functional. An outline of the steps:
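Disc diffusion on nutrient agar. Compounds were dissolved in DMF at 1 mg/mL, applied per disc. Inhibition zones (mm) were read after 48 h at 28 °C. DMF alone was the negative control; ampicillin was the reference.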
For orientation: Agar diffusion results depend on both activity and mobility in agar.

For data set [3], the system named is Shigella dysenteriae. The data set can be described thus: Antibacterial activity against Shigella dysenteriae AE 14396 after 48 hrs by disc diffusion method. It is filed as functional. Conditions: read-out: MIC.
Data set [4] relates to Salmonella typhi. The data set can be described thus: Antibacterial activity against Salmonella typhi AE 14612 after 48 hrs by disc diffusion method. It is filed as functional, Salmonella enterica subsp. enterica serovar Typhi. As to conditions: Salmonella enterica, read-out: MIC.
Data set [5] has as its system Fusarium equiseti. The data set can be described thus: Antifungal activity against Fusarium equiseti (Corda) Sacc after 48 hrs by poisoned-food technique. Format: functional. The arrangement: concentration or dose not given beside the values.
The test system of data set [6] is Rattus norvegicus. The data set is described as follows: Antiinflammatory activity against carrageenan-induced albino rat hind paw edema model assessed as edema rate at 15 mg/kg, po administered 1 hr before carrageenan challenge measured after 1 hr. Format: functional. The procedure, abridged: (§1)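 Albino rats of both sexes were fasted 18 h, five per group. Dosing was 15 mg/kg orally as an aqueous suspension (tween-80/water vehicle), 1 h before subplantar 0.1 mL 1% w/v carrageenin in the left hind paw. Paw volume was measured by mercury plethysmometer before injection, then hourly for 4 h. Edema rate = (Vt − Vo)/Vo.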

The test system of data set [7] is Rattus norvegicus. The data set is described as follows: Antiinflammatory activity against carrageenan-induced albino rat hind paw edema model at 15 mg/kg, po administered 1 hr before carrageenan challenge measured after 1 hr relative to indomethacin. It is filed as functional.
The test system of data set [8] is Rattus norvegicus. The data set is described as follows: Antiinflammatory activity against carrageenan-induced albino rat hind paw edema model assessed as edema rate at 15 mg/kg, po administered 1 hr before carrageenan challenge measured after 2 hrs. It is filed as functional. An outline of the steps: as §1
Data set [9] deals with Rattus norvegicus. The data set can be described thus: Antiinflammatory activity against carrageenan-induced albino rat hind paw edema model at 15 mg/kg, po administered 1 hr before carrageenan challenge measured after 2 hrs relative to indomethacin. It is filed as functional.
Data set [10] deals with Rattus norvegicus. The data set can be described thus: Antiinflammatory activity against carrageenan-induced albino rat hind paw edema model assessed as edema rate at 15 mg/kg, po administered 1 hr before carrageenan challenge measured after 3 hrs. It is filed as functional. An outline of the steps:
as §1

In data set [11] the test system is Rattus norvegicus. The data set can be described thus: Antiinflammatory activity against carrageenan-induced albino rat hind paw edema model assessed as edema rate at 15 mg/kg, po administered 1 hr before carrageenan challenge measured after 4 hrs. Format: functional. The procedure, abridged: as §1
Data set [12] relates to Rattus norvegicus. The data set is described as follows: Antiinflammatory activity against carrageenan-induced albino rat hind paw edema model at 15 mg/kg, po administered 1 hr before carrageenan challenge measured after 4 hrs relative to indomethacin. Format: functional.
For data set [13], the system named is Mus musculus. The data set is described as follows: Analgesic activity in Swiss albino mouse at 20 mg/kg, po assessed as reaction time after 30 mins by hot plate method. Format: functional. An outline of the steps:
(§2)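 Swiss albino mice of both sexes (25–30 g), kept at 22 °C on a 12 h light/dark cycle, in groups of five. Given 20 mg/kg orally as an aqueous suspension; aspirin reference at 20 mg/kg orally. Hot plate at 53 °C. Reaction time (placement to hind-paw licking or jumping) was taken before dosing and at 15, 30, 60 and 90 min; 60 s cut-off.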

Data set [14] relates to Mus musculus. The data set is described as follows: Analgesic activity in Swiss albino mouse at 20 mg/kg, po assessed as reaction time after 60 mins by hot plate method. Format: functional. An outline of the steps: as §2
The test system of data set [15] is Mus musculus. The data set can be described thus: Analgesic activity in Swiss albino mouse at 20 mg/kg, po assessed as reaction time after 90 mins by hot plate method. It is filed as functional. An outline of the steps: as §2
In general terms: Hot-plate and tail-flick tests time the reaction to a heat stimulus.

Data set [16] has as its system Rattus norvegicus. The data set can be described thus: Gastrointestinal toxicity in carrageenan-induced albino rat hind paw edema model assessed as induction of ulcerogenicity at 15 mg/kg, po. It is filed as organism-based. Conditions: in vivo. On the set-up: dose 15 mg/kg, route oral.

For orientation: inhibition means the share of the control response that was lost under treatment.

Consider `CCOC(=O)c1sc(N)c(C(=O)N2NC(=O)CC2=O)c1C`, for which the Activity in data set [1] is reported as 65.5%; in data set [6], -26.54%; in data set [7], 74.8%; in [8], -31.04%; in data set [9], 78.01%; in [10], -20.9%. In addition, the Activity in [11] was -26.84%; in data set [12], 65.27%; in data set [13], 10.22 s; in data set [14], 12.42 s; in data set [15], 10.68 s; in [16], “Non-toxic”. Moreover, the figures for the zone of inhibition in [2], in data set [3] and in data set [4] were 9 mm, 12 µg/mL and 15 µg/mL, respectively. The compound also displayed an inhibition in data set [5] of 40%.

For `CCOC(=O)c1sc(N)c(C(=O)n2nc(C)cc2C)c1C`, the Activity in [1] was 25.38%; in [6], 2.58%; in [7], -7.27%; in data set [8], 7.88%; in [9], 19.8%; in data set [10] it was 8.46%. The Activity in data set [11] is on record as -0.25%; in data set [12], 0.61%; in [13], 7.72 s; in [14], 7.62 s; in data set [15], 9.78 s; in data set [16], “Non-toxic”.

Take `CCOC(=O)c1sc2[nH]c(=S)n(N)c(=O)c2c1C`: the Activity in data set [1] is given as 31.74%; in data set [6] it was -30.19%; in [7], 85.09%; in data set [8], -14.54%; in data set [9], 36.54%; in [10], -10.58%. For the same compound, the Activity was -24.67% in data set [11]; 59.99% in data set [12]; 6.6 s in data set [13]; 7.24 s in [14]; 7.16 s in [15]. For the same compound, the zone of inhibition worked out at 19 mm in data set [2], 18 µg/mL in [3] and 17 µg/mL in [4]. Further, the inhibition in data set [5] was found to be 47.6%.

Turning to `CCOC(=O)c1sc(NC(C)=O)c(C(=O)OCC)c1C`, the Activity in data set [1] is recorded as 0.12%; in data set [6], -15.03%; in data set [7] it was 42.36%; in [8], -12.11%; in [9] it was 30.44%; in data set [10] it was -4%. Also, the Activity in [11] is recorded as -5.2%; in data set [12] it was 12.65%; in [13], 7.34 s; in data set [14], 5.96 s; in data set [15], 6.08 s. Moreover, the zone of inhibition in data set [2] was found to be 11 mm; in data set [3], 14 µg/mL; in data set [4], 11 µg/mL. The compound further displayed an inhibition in data set [5] of 36.3%.

Consider `CCOC(=O)c1sc2nc(C)n(N)c(=O)c2c1C`, for which the Activity was 43.95% in [1]; -29.82% in [6]; 84.05% in data set [7]; -17.93% in [8]; 45.06% in data set [9]; -14.65% in data set [10]. Further, the Activity in data set [11] is -15.24%; in [12], 37.06%; in data set [13], 6.46 s; in data set [14], 5.04 s; in data set [15], 6.7 s. In addition, the zone of inhibition in data set [2] was 15 mm; in [3], 7 µg/mL; in [4], 15 µg/mL. This compound also gave an inhibition in [5] of 37.5%.

With `CCOC(=O)c1sc(N)c(C(=O)NNC(N)=S)c1C`, the Activity was 88.21% in [1]; 36.56% in data set [6]; 103.04% in data set [7]; -37.21% in [8]; 93.52% in data set [9]; -29.4% in data set [10]. The Activity in data set [11] is -34.62%; in data set [12], 84.19%; in [13], 5.44 s; in [14], 5.74 s; in data set [15], 6.14 s. Moreover, the zone of inhibition in [2] stood at 20 mm; in [3], 13 µg/mL; in data set [4] it was 28 µg/mL. For the same compound, the inhibition in data set [5] was determined as 28%.

As for `CCOC(=O)c1sc(N)c(C(=O)NNC=O)c1C`, the Activity in data set [1] is listed as 88.75%; in data set [6], -51.18%; in data set [7], 144.25%; in data set [8], -38.2%; in data set [9] it was 96%; in data set [10], -29.58%. Further, the Activity in data set [11] was -31.32%; in data set [12] it was 76.17%; in [13], 6.08 s; in [14], 6.9 s; in [15], 4.84 s. In addition, the results for the zone of inhibition in data set [2], in data set [3] and in [4] were 33 mm, 30 µg/mL and 34 µg/mL, respectively. The compound also registered an inhibition in data set [5] of 65.6%.

In the case of `CC(=O)Oc1ccccc1C(=O)O` [ASPIRIN], the Activity in [13] is given as 6.66 s; in [14], 6.56 s; in [15], 7.78 s.

In the case of `CC1(C)S[C@@H]2[C@H](NC(=O)[C@H](N)c3ccccc3)C(=O)N2[C@H]1C(=O)O` [AMPICILLIN], the values for the zone of inhibition in data set [2], in data set [3] and in data set [4] were 21 mm, 30 µg/mL and 24 µg/mL, respectively.

In the case of `CCOC(=O)c1sc(N)c(C(=O)NN)c1C`, the Activity is given as 29.4% in data set [1]; -13.43% in data set [6]; 37.85% in [7]; -8.84% in data set [8]; 22.22% in [9]; -9.8% in data set [10]. In addition, the Activity in data set [11] was -13.32%; in [12], 32.39%; in data set [13], 6.12 s; in data set [14] it was 6.2 s; in data set [15], 7.86 s; in data set [16], “Non-toxic”. In addition, the zone of inhibition stood at 10 mm in [2] and 6 µg/mL in data set [3]. In data set [5], this compound showed an inhibition of 29.3%.

For `CCOC(=O)c1sc(N)c(C(=O)NNc2nc(C)cs2)c1C`, the Activity in [1] is 75.99%; in data set [6] it was -45.14%; in data set [7], 127.23%; in data set [8] it was -37.17%; in [9], 93.42%; in data set [10], -25.33%. In addition, the Activity was -26.53% in data set [11]; 64.52% in data set [12]; 6.68 s in data set [13]; 6.46 s in data set [14]; 4.7 s in data set [15]. Besides, the zone of inhibition worked out at 31 mm in data set [2], 28 µg/mL in data set [3] and 29 µg/mL in [4]. The inhibition in [5] was 43.8%.

For `CCOC(=O)c1sc(N)c(C(=O)N/N=C/c2ccc(OC)cc2)c1C`, the Activity in data set [1] is recorded as 11.73%; in data set [6], -14.4%; in data set [7], 40.59%; in [8], -1.52%; in [9], 3.82%; in data set [10], -3.91%. Besides, the Activity is -13.29% in data set [11]; 32.32% in data set [12]; 6.42 s in data set [13]; 7.72 s in data set [14]; 9.06 s in data set [15]. Besides, the zone of inhibition in data set [2] was determined as 10 mm; in [4] it was 12 µg/mL. In [5], this compound came in with an inhibition of 28%.
